The subject of series [1] is Rattus norvegicus. In words: AUC (0 to 8 hrs) in fasted Sprague-Dawley rat assessed as ertapenem level at 10 mg/kg dosed through intraduodenal route by LC-MS/MS method. Format: ADME, organism-based, Plasma. Further details: time < 8 hr, dose 10 mg/kg, route intraduodenal. As to conditions: in vivo, other. Summed up: (§1)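 Prodrugs were given intraduodenally to bypass stomach acid. Plasma was sampled at intervals over 8 h, and parent prodrug, the two monoester metabolites and ertapenem were quantified by LC-MS/MS. The lower limit of quantitation was 5 nM. AUC(0–8) was used, and it differed from AUC(0–∞) by ±20%. Vehicles were 30% Captisol or 0.5% methylcellulose, as solution or suspension depending on compound.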

Series [2] relates to Rattus norvegicus. In words: Oral bioavailability in fasted Sprague-Dawley rat assessed as ertapenem level at 10 mg/kg dosed through intraduodenal route by LC-MS/MS method. It counts as ADME, organism-based. As to conditions: in vivo. Summed up:
(§2)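 After intraduodenal dosing, plasma over 8 h was analysed by LC-MS/MS. Bioavailability was calculated as dose-normalized AUC of ertapenem formed from the prodrug divided by dose-normalized AUC of ertapenem dosed iv. Vehicle was 30% Captisol or 0.5% methylcellulose.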

Series [3] can be described thus: Stability in pH 7.4 phosphate buffer assessed as compound remaining at 50 uM after 3 hrs by LC-MS/MS method. It counts as physicochemical. As to conditions: read-out: Stability.
In series [4] the test system is Canis familiaris. In words: Oral bioavailability in fasted Beagle dog assessed as assessed as ertapenem and monoetser metabolites level at 10 mg/kg dosed through intraduodenal route by LC-MS/MS method. It counts as ADME, organism-based, Canis lupus familiaris. Particulars: in vivo. Summed up: (§3)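 Total absorption followed intraduodenal dosing with LC-MS/MS of plasma over 8 h. It was calculated as the combined dose-normalized AUC of circulating parent prodrug, ertapenem and two monoesters, divided by dose-normalized AUC of ertapenem given iv. Vehicle was 30% Captisol or 0.5% methylcellulose.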

Series [5] relates to Rattus norvegicus. In words: AUC (0 to 8 hrs) in fasted Sprague-Dawley rat at 10 mg/kg dosed through intraduodenal route by LC-MS/MS method. It counts as ADME, organism-based, Plasma. Details: time < 8 hr, dose 10 mg/kg, route intraduodenal. As to conditions: in vivo, other, 8 h, BLD = below limit of detection. The procedure, abridged:
as §1

Series [6] has as its system Canis familiaris. In words: AUC (0 to 8 hrs) in fasted Beagle dog assessed as 8-OH, benzoate ester level at 10 mg/kg dosed through intraduodenal route by LC-MS/MS method. As to conditions: in vivo, other. Further details: time < 8 hr, dose 10 mg/kg, route intraduodenal. Format: ADME, organism-based, Canis lupus familiaris, Plasma. The procedure, abridged:
as §1

Series [7] in a line: Stability in pH 2.0 simulated gastric fluid assessed as compound degradation to beta-lactam ring open products at 1 uM after 60 mins by LC-MS/MS method. It counts as ADME. Particulars: read-out: Drug degradation. Summed up: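 Incubation was in simulated gastric fluid (SGF, pH 2.0) for 60 min, with loss to the β-lactam ring-opened product measured by LC-MS/MS.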
Series [8] can be described thus: AUC (0 to 8 hrs) in fasted Beagle dog at 10 mg/kg dosed through intraduodenal route by LC-MS/MS method. Format: ADME, organism-based, Canis lupus familiaris, Plasma. Details: time < 8 hr, dose 10 mg/kg, route intraduodenal. As to conditions: Beagle, plasma. The procedure, abridged: as §1
Series [9] relates to Canis familiaris. In words: Oral bioavailability in fasted Beagle dog assessed as ertapenem level at 10 mg/kg dosed through intraduodenal route by LC-MS/MS method. Format: ADME, organism-based, Canis lupus familiaris. As to conditions: in vivo. Summed up:
as §2

Series [10] relates to Canis familiaris. In words: AUC (0 to 8 hrs) in fasted Beagle dog assessed as 8-OH, C-3 ester level at 10 mg/kg dosed through intraduodenal route by LC-MS/MS method. It counts as ADME, organism-based, Canis lupus familiaris, Plasma. Details: time < 8 hr, dose 10 mg/kg, route intraduodenal. As to conditions: in vivo, other. Summed up: as §1
A short description of series [11]: Stability in pH 6.5 simulated gastrointestinal fluid assessed as compound remaining at 50 uM after 3 hrs by LC-MS/MS method. Format: ADME. As to conditions: read-out: Stability. Summed up:
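Compounds at 50 μM were incubated in fasted-state simulated intestinal fluid (FaSSIF, pH 6.5) for over 3 h. Percent remaining was determined by LC-MS/MS.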

The nature of series [12]: Stability in human plasma assessed as compound remaining at 50 uM at 37 degC after 60 mins by LC-MS/MS method. It counts as ADME, cell-free. As to conditions: read-out: Stability. Summed up:
(§4)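 Prodrugs were incubated in rat or human plasma for 60 min. Disappearance of prodrug and concomitant appearance of ertapenem were followed by LC-MS/MS, and in selected cases monoesters from partial hydrolysis were also monitored. Ertapenem itself was incubated the same way as a control.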

A short description of series [13]: Stability in rat plasma assessed as compound remaining at 50 uM at 37 degC after 60 mins by LC-MS/MS method. It counts as ADME, cell-free. Particulars: read-out: Stability. Summed up: as §4
Series [14] deals with Rattus norvegicus. In words: Oral bioavailability in fasted Sprague-Dawley rat assessed as ertapenem and monoetser metabolites level at 10 mg/kg dosed through intraduodenal route by LC-MS/MS method. As to conditions: in vivo. It counts as ADME, organism-based. The procedure, abridged: as §3
Series [15] relates to Canis familiaris. In words: AUC (0 to 8 hrs) in fasted Beagle dog assessed as ertapenem level at 10 mg/kg dosed through intraduodenal route by LC-MS/MS method. Format: ADME, organism-based, Canis lupus familiaris, Plasma. Details: time < 8 hr, dose 10 mg/kg, route intraduodenal. As to conditions: in vivo, other. Summed up: as §1
The subject of series [16] is Rattus norvegicus. In words: Oral bioavailability in fasted Sprague-Dawley rat assessed as ertapenem and monoetser metabolites level at 7.4 mg/kg dosed through intraduodenal route by LC-MS/MS method. Format: ADME, organism-based. Particulars: in vivo. The procedure, abridged:
as §3

Series [17] concerns Rattus norvegicus. In words: Oral bioavailability in fasted Sprague-Dawley rat assessed as ertapenem level at 7.4 mg/kg dosed through intraduodenal route by LC-MS/MS method. Particulars: in vivo. Format: ADME, organism-based. The procedure, abridged: as §2
In series [18] the test system is Rattus norvegicus. In words: AUC (0 to 8 hrs) in fasted Sprague-Dawley rat assessed as ertapenem level at 7.4 mg/kg dosed through intraduodenal route by LC-MS/MS method. It counts as ADME, organism-based, Plasma. As to conditions: in vivo, other. Details: time < 8 hr, dose 7.4 mg/kg, route intraduodenal. Summed up:
as §1

In series [19] the test system is Rattus norvegicus. In words: AUC (0 to 8 hrs) in fasted Sprague-Dawley rat at 7.4 mg/kg dosed through intraduodenal route by LC-MS/MS method. It counts as ADME, organism-based, Plasma. Further details: time < 8 hr, dose 7.4 mg/kg, route intraduodenal. Particulars: in vivo, other, BLD = below limit of detection. Summed up: as §1
Series [20] in a line: Oral drug absorption in fasted Beagle dog at 10 mg/kg dosed through intraduodenal route by LC-MS/MS method. It counts as ADME, organism-based, Canis lupus familiaris. Details: dose 10 mg/kg, route intraduodenal. As to conditions: in vivo. Summed up:
as §3

Molecules are shown by their SMILES.

On to `C[C@@H](O)[C@H]1C(=O)N2C(C(=O)OCC(F)(F)F)=C(S[C@@H]3CN[C@H](C(=O)Nc4cccc(C(=O)OCC(F)(F)F)c4)C3)[C@H](C)[C@H]12`, for which the AUC – broadly, the area under the concentration-time curve, a measure of exposure – in the series with Rattus norvegicus [1] was 1.7 µM·h; in the series on Rattus norvegicus [5], “BLD”; in the series on Canis familiaris [6], 0.2 µM·h; in the series with Canis familiaris [10], 0.8 µM·h; with Canis familiaris [15], 6.7 µM·h. Moreover, the F in the series on Rattus norvegicus [2] is 3%; with Canis familiaris [4] it was 12%; with Canis familiaris [9], 10.2%; with Rattus norvegicus [14], 3%. Besides, the remaining at 3 h, 50 µM in series [3] and in [11] was greater than 95% throughout. Moreover, the degraded at 1 h, 1 µM in series [7] was greater than 25%. In series [8], the AUC(0-t) (commonly the area under the concentration-time curve up to a stated or last time point) at 8 h worked out at 0.2 µM·h. Moreover, the remaining at 1 h, 50 µM in series [12] was determined as 6%; in series [13] it was 3%.

For `CC(C)c1oc(=O)oc1COC(=O)C1=C(S[C@@H]2CN[C@H](C(=O)Nc3cccc(C(=O)OCc4oc(=O)oc4C(C)C)c3)C2)[C@H](C)[C@@H]2[C@@H]([C@@H](C)O)C(=O)N12`, the AUC is 0.4 µM·h with Rattus norvegicus [1] and “BLD” with Rattus norvegicus [5]. In addition, the F with Rattus norvegicus [2] and in the series with Rattus norvegicus [14] was 0.9% each time. For the same molecule, the remaining at 3 h, 50 µM in series [3] and in [11] was greater than 95% each time. Also, in [7], the degraded at 1 h, 1 µM is greater than 25%. Also, the remaining at 1 h, 50 µM turned out to be 8% in series [12] and 6% in [13].

On to `Cc1oc(=O)oc1COC(=O)C1=C(S[C@@H]2CN[C@H](C(=O)Nc3cccc(C(=O)OCc4oc(=O)oc4C)c3)C2)[C@H](C)[C@@H]2[C@@H]([C@@H](C)O)C(=O)N12`, for which the remaining at 3 h, 50 µM in series [3] and in series [11] was greater than 95% in each case. The F in the series with Rattus norvegicus [16] and in the series with Rattus norvegicus [17] was 0.8% each time. Also, in [7], the degraded at 1 h, 1 µM is greater than 25%. Also, the area under the curve (AUC) in the series with Rattus norvegicus [18] is 0.3 µM·h; in the series on Rattus norvegicus [19], “BLD”. For the same molecule, the remaining at 1 h, 50 µM in series [13] was 0%.

For the molecule `CC(C)CCC[C@@H](C)[C@H]1CC[C@H]2[C@@H]3CC=C4C[C@@H](OC(=O)COC(=O)c5cccc(NC(=O)[C@@H]6C[C@H](SC7=C(C(=O)OCC(F)(F)F)N8C(=O)[C@H]([C@@H](C)O)[C@H]8[C@H]7C)CN6)c5)CC[C@]4(C)[C@H]3CC[C@]12C`, the remaining at 3 h, 50 µM in series [3] and in series [11] was greater than 95% throughout. In addition, the F in the series on Canis familiaris [4] is on record as 0.1%; in the series on Canis familiaris [9] (BLD = below limit of detection), “BLD”. Also, in [7], the degraded at 1 h, 1 µM is greater than 25%. The AUC(0-t) at 8 h in series [8] was less than 0.1 µM·h. Moreover, the AUC entry with Canis familiaris [10] (BLD = below limit of detection) and in the series with Canis familiaris [15] (BLD = below limit of detection) was “BLD” in each case. The remaining at 1 h, 50 µM was found to be 92% in series [12] and 97% in series [13]. This molecule registered a Fa in series [20] of less than 0.1%.

The values are drawn from ChEMBL document CHEMBL3351346, “Design, synthesis, structure-function relationship, bioconversion, and pharmacokinetic evaluation of ertapenem prodrugs” (J Med Chem, 2014).
